We go through 37 compounds from ChEMBL document CHEMBL5537199, “Discovery and SAR Study of Boronic Acid-Based Selective PDE3B Inhibitors from a Novel DNA-Encoded Library” (J Med Chem, 2024).

The nature of test [1]: Selectivity ratio of inhibition for PDE3A (M1 to Q1141 residues) (unknown origin) by RF-MS assay to inhibition for PDE3B (M1 to E1112 residues) (unknown origin) by RF-MS assay.
The target of test [2] is cGMP-inhibited 3',5'-cyclic phosphodiesterase 3B (Homo sapiens, UniProt Q13370). Nature of the test: Inhibition of full-length PDE3B (M1 to E1112 residues) (unknown origin) using FAM-cAMP as substrate incubated for 120 mins by TR-FRET IMAP assay. In outline: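 Buffer 50 mM Tris-HCl pH 7.5, 8.3 mM MgCl2, 1.7 mM EGTA, 0.05% BSA. Compounds run as a concentration curve with a top final concentration of 100 μM. DMSO and 10 μM trequinsin served as controls. Terbium TR-FRET ratio read at 520:490 nm.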
Chain of cGMP-inhibited 3',5'-cyclic phosphodiesterase 3B (Q13370 whole entry, the tested form may be a part): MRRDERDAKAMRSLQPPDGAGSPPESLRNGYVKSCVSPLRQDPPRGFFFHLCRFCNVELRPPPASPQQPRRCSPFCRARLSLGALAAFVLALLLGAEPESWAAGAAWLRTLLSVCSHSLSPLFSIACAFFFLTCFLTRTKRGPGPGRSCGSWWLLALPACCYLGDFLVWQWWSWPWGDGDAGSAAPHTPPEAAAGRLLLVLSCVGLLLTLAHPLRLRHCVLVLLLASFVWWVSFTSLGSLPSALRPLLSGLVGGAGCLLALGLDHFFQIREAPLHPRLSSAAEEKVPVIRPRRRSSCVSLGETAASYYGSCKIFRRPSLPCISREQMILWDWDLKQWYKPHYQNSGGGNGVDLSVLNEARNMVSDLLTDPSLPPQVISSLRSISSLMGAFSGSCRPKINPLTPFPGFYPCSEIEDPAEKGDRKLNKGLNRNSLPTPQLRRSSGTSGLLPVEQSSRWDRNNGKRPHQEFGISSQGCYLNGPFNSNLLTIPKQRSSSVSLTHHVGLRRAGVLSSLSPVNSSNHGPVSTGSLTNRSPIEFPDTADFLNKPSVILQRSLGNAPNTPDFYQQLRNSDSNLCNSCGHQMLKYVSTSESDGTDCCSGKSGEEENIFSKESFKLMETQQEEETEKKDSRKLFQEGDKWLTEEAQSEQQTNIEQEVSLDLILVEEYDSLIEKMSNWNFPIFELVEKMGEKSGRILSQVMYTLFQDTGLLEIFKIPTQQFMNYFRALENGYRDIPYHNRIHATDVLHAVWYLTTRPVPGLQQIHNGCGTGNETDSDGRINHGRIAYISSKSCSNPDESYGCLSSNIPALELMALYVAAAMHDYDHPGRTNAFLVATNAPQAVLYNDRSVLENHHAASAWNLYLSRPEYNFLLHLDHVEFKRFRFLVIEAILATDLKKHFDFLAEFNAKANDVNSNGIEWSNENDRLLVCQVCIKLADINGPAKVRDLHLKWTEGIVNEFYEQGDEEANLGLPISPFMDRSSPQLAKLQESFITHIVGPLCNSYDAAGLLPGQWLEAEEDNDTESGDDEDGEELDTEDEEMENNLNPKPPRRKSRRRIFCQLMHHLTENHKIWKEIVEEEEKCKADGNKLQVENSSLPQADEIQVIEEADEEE

Test [3] in a line: Selectivity ratio of inhibition for PDE3A (M1 to Q1141 residues) (unknown origin) by IMAP assay to inhibition for PDE3B (M1 to E1112 residues) (unknown origin) by IMAP assay.
In test [4] the target is cGMP-inhibited 3',5'-cyclic phosphodiesterase 3A (Homo sapiens, UniProt Q14432). Nature of the test: Inhibition of PDE3A (M1 to Q1141 residues) (unknown origin) using FAM-cAMP as substrate incubated for 45 mins by TR-FRET IMAP assay. In outline:
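Full-length PDE3A at 1.6 nM with 50 nM FAM-cAMP, 45 min reaction. Buffer 50 mM Tris-HCl pH 7.5, 8.3 mM MgCl2, 1.7 mM EGTA, 0.05% BSA. Compounds run as a concentration curve with a top final concentration of 100 μM. DMSO and 10 μM trequinsin served as controls. TR-FRET read at Ex 337 nm, Em 520/490 nm.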

Chain of cGMP-inhibited 3',5'-cyclic phosphodiesterase 3A (Q14432 whole entry, the tested form may be a part): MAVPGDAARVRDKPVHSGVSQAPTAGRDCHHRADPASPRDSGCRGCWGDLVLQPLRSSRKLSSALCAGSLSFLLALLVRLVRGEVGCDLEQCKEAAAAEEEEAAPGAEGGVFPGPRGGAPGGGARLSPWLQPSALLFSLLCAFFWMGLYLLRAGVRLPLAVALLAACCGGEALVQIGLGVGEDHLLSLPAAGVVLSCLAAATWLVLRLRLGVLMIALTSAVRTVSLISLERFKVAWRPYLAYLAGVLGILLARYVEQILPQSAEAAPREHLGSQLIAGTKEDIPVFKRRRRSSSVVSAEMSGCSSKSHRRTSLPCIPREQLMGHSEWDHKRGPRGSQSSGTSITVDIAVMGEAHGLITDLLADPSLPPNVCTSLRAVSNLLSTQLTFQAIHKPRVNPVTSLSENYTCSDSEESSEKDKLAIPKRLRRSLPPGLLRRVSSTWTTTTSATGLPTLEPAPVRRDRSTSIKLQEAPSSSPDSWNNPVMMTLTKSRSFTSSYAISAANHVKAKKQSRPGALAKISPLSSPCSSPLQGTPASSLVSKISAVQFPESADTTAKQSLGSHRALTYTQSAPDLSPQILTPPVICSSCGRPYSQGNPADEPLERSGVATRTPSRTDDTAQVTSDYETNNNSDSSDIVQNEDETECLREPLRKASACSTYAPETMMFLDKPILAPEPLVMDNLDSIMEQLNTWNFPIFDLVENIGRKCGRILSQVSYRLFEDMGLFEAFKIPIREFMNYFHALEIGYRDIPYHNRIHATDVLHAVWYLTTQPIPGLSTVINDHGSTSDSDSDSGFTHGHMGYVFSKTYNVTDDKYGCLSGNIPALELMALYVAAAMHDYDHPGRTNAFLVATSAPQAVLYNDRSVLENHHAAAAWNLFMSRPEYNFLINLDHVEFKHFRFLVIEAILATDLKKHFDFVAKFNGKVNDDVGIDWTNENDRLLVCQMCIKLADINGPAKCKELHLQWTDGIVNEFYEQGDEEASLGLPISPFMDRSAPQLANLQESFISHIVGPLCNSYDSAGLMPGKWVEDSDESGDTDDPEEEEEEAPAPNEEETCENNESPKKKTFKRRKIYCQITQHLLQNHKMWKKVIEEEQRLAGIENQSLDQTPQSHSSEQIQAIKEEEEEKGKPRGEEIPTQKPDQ

A word on the IC50: it is the concentration that gives 50% inhibition. A low value points to inhibition by little substance. Consider `COc1ccc2c(OC)cc(C(=O)Nc3cc(B(O)O)cc(C(=O)NCC(C)OC)c3)nc2c1` (centres undefined), for which the figures for the Selectivity ratio in test [1] and in test [3] were 25 and 14, respectively. In addition, the IC50 was 2000 nM in test [2] and 25100 nM in test [4].
As for `CNC(=O)[C@H](NC(=O)c1cc(NC(=O)c2cc(Cl)cc3c2OCC(=O)N3)cc(B(O)O)c1)C1CCCCC1`, the figures for the Selectivity ratio in test [1] and in test [3] were 7 and 3.3, respectively. The IC50 in test [2] was 1580 nM; in test [4], 6310 nM.
The matching figures for `COC[C@H](NC(=O)c1cc(NC(=O)c2cc(OC)c3ccc(OC)cc3n2)cc(B(O)O)c1)C(C)C`: 50, more than 190, 501 nM and more than 100000 nM.
With `CNC(=O)[C@@H](NC(=O)c1cc(NC(=O)c2ccc3ccccc3n2)cc(B(O)O)c1)C1CCCCC1`, the Selectivity ratio in test [1] and in test [3] was 0.5 in each case. For the same compound, the values for the IC50 in test [2] and in test [4] were 50.1 nM and 20 nM, respectively.
For the compound `CNC(=O)[C@@H](NC(=O)c1cc(NC(=O)c2cc(C)cc(C)c2OC)cc(B(O)O)c1)C1CCCCC1`, the Selectivity ratio in test [1] was found to be 6.3; in test [3], 3.4. Further, the IC50 is 316 nM in test [2] and 1000 nM in test [4].
The matching figures for `CNC(=O)[C@@H](NC(=O)c1cc(NC(=O)c2cc3ccccc3cn2)cc(B(O)O)c1)C1CCCCC1`: 2, 1, 3160 nM and 3160 nM.
The matching figures for `CNC(=O)[C@H](NC(=O)c1cc(NC(=O)c2cc(OC)c3ccc(OC)cc3n2)cc(B(O)O)c1)C1CCCCC1`: 78, 37, 316 nM and 10000 nM.
In the same order, the values of `CNC(=O)[C@@H](NC(=O)c1cc(NC(=O)c2ccc3cccnc3n2)cc(B(O)O)c1)C1CCCCC1` are 1, 0.7, 631 nM and 501 nM.
The compound `COc1ccc2c(OC)cc(C(=O)Nc3cc(B(O)O)cc(C(=O)N[C@H]4CCCOC4)c3)nc2c1` showed a concentration for half-maximal inhibition (IC50) in test [4] of 31600 nM.
With `COc1ccc2c(OC)cc(C(=O)Nc3cccc(B(O)O)c3)nc2c1`, the Selectivity ratio came to 4.2 in test [1] and 1.4 in test [3]. Moreover, the IC50 in test [2] is 10000 nM; in test [4], 12600 nM.
The matching figures for `CNC(=O)[C@H](NC(=O)c1cc(NC(=O)c2cc(OC)ccn2)cc(B(O)O)c1)C1CCCCC1`: 1.6, 1, 50100 nM and 50100 nM.
Take `CNC(=O)[C@H](NC(=O)c1cc(NC(=O)c2cc(C)cc(C)c2OC)cc(B(O)O)c1)C1CCCCC1`: the Selectivity ratio in test [1] was determined as 6.6; in test [3], 2.6. Moreover, the IC50 is 794 nM in test [2] and 2000 nM in test [4].
`COc1ccc2c(OC)cc(C(=O)Nc3cc(B(O)O)cc(C(=O)N[C@@H](C(N)=O)C(C)C)c3)nc2c1`: the Selectivity ratio in test [1] was 16; in test [3], 8.5. Moreover, the results for the IC50 in test [2] and in test [4] were 2000 nM and 15800 nM, respectively.
The matching figures for `CNC(=O)[C@@H](NC(=O)c1cc(NC(=O)c2cc(OC)c3cc(OC)ccc3n2)cc(B(O)O)c1)C1CCCCC1`: 0.9, 0.8, 1000 nM and 794 nM.
In the same order, the values of `CNC(=O)[C@@H](NC(=O)c1cc(NC(=O)c2cc(OC)c3ccccc3n2)cc(B(O)O)c1)C1CCCCC1` are 2.3, 1.6, 158 nM and 251 nM.
The matching figures for `COc1ccc2c(OC)cc(C(=O)Nc3cc(B(O)O)cc(C(=O)O)c3)nc2c1`: 5, 3, 2510 nM and 7940 nM.
With `COc1ccc2c(OC)cc(C(=O)Nc3cc(B(O)O)cc(C(=O)N4Cc5ccncc5C4)c3)nc2c1`, the Selectivity ratio in test [1] was found to be 97; in test [3] it was 43. The values for the IC50 in test [2] and in test [4] were 316 nM and 12600 nM, respectively.
The matching figures for `CNC(=O)[C@H](NC(=O)c1cc(NC(=O)c2nc(C)ncc2OC)cc(B(O)O)c1)C1CCCCC1`: 0.8, 0.8, 31600 nM and 31600 nM.
In the same order, the values of `CCNC(=O)N1CCCCC(NC(=O)c2cc(NC(=O)c3cc(C)cc(C)c3OC)cc(B(O)O)c2)C1` (centres undefined) are 3.8, 2.6, 200 nM and 501 nM.
On to `CNC(=O)[C@@H](NC(=O)c1cc(NC(=O)c2ccc3cc(OC)ccc3n2)cc(B(O)O)c1)C1CCCCC1`, for which the Selectivity ratio in test [1] was determined as 1; in test [3] it was 1.2. Moreover, the IC50 is 1000 nM in test [2] and 1260 nM in test [4].
In the same order, the values of `CCNC(=O)N1CCCCC(NC(=O)c2cc(O)cc(NC(=O)c3cc(C)cc(C)c3OC)c2)C1` (centres undefined) are 1, 0.8, 39800 nM and 31600 nM.
With `CNC(=O)[C@@H](NC(=O)c1cc(NC(=O)c2cc(F)cc3nccnc23)cc(B(O)O)c1)C1CCCCC1`, the figures for the Selectivity ratio in test [1] and in test [3] were 1 and 0.7, respectively. Also, the values for the half-maximal inhibitory concentration (IC50) in test [2] and in test [4] were 6.31 nM and 5.01 nM, respectively.
In the same order, the values of `CNC(=O)[C@@H](NC(=O)c1cc(NC(=O)c2ccc3ccc(OC)cc3c2)cc(B(O)O)c1)C1CCCCC1` are 1.9, 1, 10000 nM and 12600 nM.
The matching figures for `COc1ccc2c(OC)cc(C(=O)Nc3cc(B(O)O)cc(C(=O)NC(C)C)c3)nc2c1`: 42, 15, 1000 nM and 15800 nM.
The matching figures for `CNC(=O)c1cc(NC(=O)c2cc(OC)c3ccc(OC)cc3n2)cc(B(O)O)c1`: more than 107, more than 44, 2000 nM and more than 100000 nM.
In the case of `CNC(=O)[C@H](NC(=O)c1cc(NC(=O)C(C)Oc2c(C)cccc2C)cc(B(O)O)c1)C1CCCCC1` (some centres undefined), the results for the Selectivity ratio in test [1] and in test [3] were 4.7 and 3.3, respectively. Moreover, the half-inhibitory concentration (IC50) in test [2] was 25100 nM; in test [4], 79400 nM.
In the same order, the values of `CNC(=O)[C@@H](NC(=O)c1cc(NC(=O)c2ccc3ccccc3c2)cc(B(O)O)c1)C1CCCCC1` are 0.4, 0.3, 5010 nM and 1580 nM.
With `COc1ccc2c(OC)cc(C(=O)Nc3cc(B(O)O)cc(C(=O)N4CCCC4)c3)nc2c1`, the Selectivity ratio in test [1] and in test [3] was 46 in each case. Also, the IC50 in test [2] was 794 nM; in test [4], 31600 nM.
`COc1ccc2c(OC)cc(C(=O)Nc3cc(B(O)O)cc(C(=O)N4CC(OC5CC5)C4)c3)nc2c1`: the Selectivity ratio in test [1] came to 75; in test [3], 17. Also, the concentration for half-maximal inhibition (IC50) in test [2] is 200 nM; in test [4] it was 3160 nM.
For `CNC(=O)[C@@H](NC(=O)c1cc(NC(=O)c2cc(OC)c3ccc(OC)cc3n2)cc(B(O)O)c1)C1CCCCC1`, the Selectivity ratio is 26 in test [1] and 12 in test [3]. Further, the IC50 in test [2] is 79.4 nM; in test [4] it was 1000 nM.
The matching figures for `CNC(=O)[C@@H](NC(=O)c1cc(NC(=O)c2nccc3ccccc23)cc(B(O)O)c1)C1CCCCC1`: 2.7, 2, 200 nM and 398 nM.
In the same order, the values of `COc1ccc2c(OC)cc(C(=O)Nc3cc(B(O)O)cc(C(N)=O)c3)nc2c1` are 45, more than 51, 2000 nM and more than 100000 nM.
Regarding `COc1ccc2c(OC)cc(C(=O)N(C)c3cc(B(O)O)cc(C(=O)NC(C)C)c3)nc2c1`, the concentration for half-maximal inhibition (IC50) in test [2] and in test [4] was more than 100000 nM throughout.
Consider `CNC(=O)[C@@H](C)NC(=O)c1cc(NC(=O)c2cc(OC)c3ccc(OC)cc3n2)cc(B(O)O)c1`, for which the figures for the Selectivity ratio in test [1] and in test [3] were 26 and 24, respectively. The results for the half-maximal inhibitory concentration (IC50) in test [2] and in test [4] were 1000 nM and 25100 nM, respectively.
On to `CNC(=O)[C@@H](NC(=O)c1cc(NC(=O)c2ccc3cc(OC)ccc3c2)cc(B(O)O)c1)C1CCCCC1`, for which the Selectivity ratio in test [1] came to 1.8; in test [3], 1.3. Further, the IC50 in test [2] was 31600 nM; in test [4] it was 39800 nM.
On to `COc1ccc2c(OC)cc(C(=O)Nc3cc(B(O)O)cc(C(=O)N[C@@H]4CCCOC4)c3)nc2c1`, for which, in test [4], the IC50 is 63100 nM.
Turning to `CNC(=O)[C@@H](NC(=O)c1cc(NC(=O)c2cc3c(c(OC)c2)OCC(=O)N3)cc(B(O)O)c1)C1CCCCC1`, the half-maximal inhibitory concentration (IC50) is 631 nM in test [2] and 251 nM in test [4]. In test [3], the Selectivity ratio is 0.4.
